From ChEMBL document CHEMBL5608194, “Novel neuroprotective 5,6-dihydropyrido[2',1':2,3]imidazo[4,5-c]quinoline derivatives acting through cholinesterase inhibition and CB2 signaling modulation” (Eur J Med Chem, 2024)
Active and inactive are the calls of the source. No cut-off for these calls is given here.

Experiments:
SH-SY5Y [1] = test: Inhibition of MPP+ induced mitochondrial superoxide radical production in human SH-SY5Y cells at 10 uM incubated for 24 hrs by MitoSOX staining based microplate reader assay (reference value: 100%); type: functional
Method in brief: (§1)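 Neuron-like SH-SY5Y (20 000 cells/well) co-treated with 5 mM MPP+ and compound for 24 h; plates centrifuged, medium replaced by 5 μM MitoSOX in HBSS, 30 min at 37 °C, fluorescence 500/580 nm; MPP+ signal set to 100 %; triplicates on at least four independent days.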

SH-SY5Y [2] = test: Cytotoxicity against human SH-SY5Y cells assessed as cell death at 10 uM incubated for 72 hrs by propidium iodide staining based fluorescence assay; type: toxicity
Method in brief: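 SH-SY5Y differentiated to neuron-like phenotype with 10 μM all-trans retinoic acid for 48 h, 20 000 cells/well. Compounds from DMSO stocks (DMSO ≤0.5 %) added, then 72 h exposure. Control wells lysed with 1 % Triton X-100 for 1 min, then all wells stained with propidium iodide for fluorescence read-out. Dead-cell proportion expressed relative to Triton X-100-treated control.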

SH-SY5Y [3] = test: Neuroprotective activity against ATRA-differentiated and 3-NPA induced cell death in human SH-SY5Y cells assessed as cell death at 0.1 uM incubated for 48 hrs by propidium iodide staining based fluorescence assay (reference value: 100%); type: functional
Method in brief: (§2)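 ATRA-differentiated SH-SY5Y co-treated with compound and 20 mM 3-nitropropionic acid for 48 h; cell death by propidium iodide fluorescence, 3-NPA-treated signal set to 100 %.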

SH-SY5Y [4] = test: Neuroprotective activity against ATRA-differentiated and 3-NPA induced cell death in human SH-SY5Y cells assessed as cell death at 1 uM incubated for 48 hrs by propidium iodide staining based fluorescence assay (reference value: 100%); type: functional; method in brief: as §2
SH-SY5Y [5] = test: Neuroprotective activity against ATRA-differentiated and 3-NPA induced cell death in human SH-SY5Y cells assessed as cell death at 10 uM incubated for 48 hrs by propidium iodide staining based fluorescence assay (reference value: 100%); type: functional; method in brief: as §2
SH-SY5Y [6] = test: Neuroprotective activity against ATRA-differentiated and MPP+ induced cell death in human SH-SY5Y cells assessed as cell death at 0.1 uM incubated for 24 hrs by propidium iodide staining based fluorescence assay (reference value: 100%); type: functional
Method in brief: (§3)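 ATRA-differentiated SH-SY5Y co-treated with compound and 5 mM MPP+ for 24 h; cell death by propidium iodide fluorescence, MPP+-treated signal set to 100 %.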

SH-SY5Y [7] = test: Neuroprotective activity against ATRA-differentiated and MPP+ induced cell death in human SH-SY5Y cells assessed as cell death at 1 uM incubated for 24 hrs by propidium iodide staining based fluorescence assay (reference value: 100%); type: functional; method in brief: as §3
SH-SY5Y [8] = test: Neuroprotective activity against ATRA-differentiated and MPP+ induced cell death in human SH-SY5Y cells assessed as cell death at 10 uM incubated for 24 hrs by propidium iodide staining based fluorescence assay (reference value: 100%); type: functional; method in brief: as §3
SH-SY5Y [9] = test: Neuroprotective activity against ATRA-differentiated and MPP+ induced cell death in human SH-SY5Y cells assessed as cell death at 10 uM by LDH release assay (reference value: 100%); type: functional
Method in brief: (§4)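 ATRA-differentiated SH-SY5Y co-treated with 5 mM MPP+ and compound; cell death by commercial LDH release kit; MPP+ value set to 100 %; triplicates on at least three independent days.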

SH-SY5Y [10] = test: Neuroprotective activity against ATRA-differentiated and MPP+ induced cell death in human SH-SY5Y cells assessed as cell death at 1 uM by LDH release assay (reference value: 100%); type: functional; method in brief: as §4
SH-SY5Y [11] = test: Neuroprotective activity against MPP+ induced cell death in human SH-SY5Y cells assessed as cell death at 10 uM by YOPRO-1 staining based assay; type: functional
Method in brief: (§5)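 Neuron-like SH-SY5Y co-treated with compound and 5 mM MPP+ for 24 h; centrifuged at 500 × g, medium replaced by 1 μM YO-PRO1 in PBS for 15 min at room temperature; fluorescence 488/530 nm; MPP+ signal set to 100 %; triplicates on at least three independent days.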

SH-SY5Y [12] = test: Neuroprotective activity against MPP+ induced cell death in human SH-SY5Y cells assessed as cell death at 1 uM by YOPRO-1 staining based assay; type: functional; method in brief: as §5
SH-SY5Y [13] = test: Neuroprotective activity against MPP+ induced cell death in human SH-SY5Y cells assessed as cell death at 1 uM incubated for 24 hrs by Cas-3, 7 staining based assay; type: functional
Method in brief: (§6)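 Caspase-3/7 activation with Ac-DEVD-AFC substrate after 24 h co-treatment of neuron-like SH-SY5Y with compound and 5 mM MPP+; MPP+ signal set to 100 %; triplicates on at least three independent days.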

SH-SY5Y [14] = test: Neuroprotective activity against MPP+ induced cell death in human SH-SY5Y cells assessed as cell death at 10 uM incubated for 24 hrs by Cas-3, 7 staining based assay; type: functional; method in brief: as §6
SH-SY5Y [15] = test: Neuroprotective activity against MPP+ induced cell death in human SH-SY5Y cells assessed as decrease in PARP1 cleavage at 1 to 10 uM incubated for 24 hrs by immunoblotting analysis; type: functional, cell-based; details: dose 1-10 µM
SH-SY5Y [16] = test: Inhibition of MPP+ induced superoxide radical production in human SH-SY5Y cells at 10 uM incubated for 24 hrs by microplate reader assay (reference value: 100%); type: functional
Method in brief: (§7)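 Neuron-like SH-SY5Y co-treated with 5 mM MPP+ and compound for 24 h; centrifuged at 500 × g, medium replaced with 10 μM dihydroethidium in PBS for 30 min, fluorescence 500/580 nm; MPP+ signal set to 100 %; triplicates on at least four independent days.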

SH-SY5Y [17] = test: Inhibition of MPP+ induced superoxide radical production in ATRA-differentiated human SH-SY5Y cells at 10 uM incubated for 24 hrs by MitoSOX staining based confocal laser scanning microscopy; type: functional, cell-based
Method in brief: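 50 000 cells seeded on chamber slides, ATRA-differentiated, co-treated with 5 mM MPP+ and compound for 24 h, then stained with MitoSOX and imaged by confocal laser-scanning microscopy (63× objective).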

SH-SY5Y [18] = test: Inhibition of MPP+ induced mitochondrial depolarization in human SH-SY5Y cells at 10 uM incubated for 2 hrs by JC10 staining based confocal laser scanning microscopy; type: functional
Method in brief: (§8)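 ATRA-differentiated SH-SY5Y co-treated with 5 mM MPP+ and compound for 2 h; mitochondrial membrane potential by JC10 ratiometric red/green signal (plate) and confocal imaging of JC10-stained cells (50 000 cells/well slides); DMSO control set to 100 %; triplicates on three independent days.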

SH-SY5Y [19] = test: Inhibition of MPP+ induced Akt phosphorylation at Ser473 residues in human SH-SY5Y cells at 1 to 10 uM incubated for 24 hrs by Western blotting analysis; type: cell-based; details: dose 1-10 µM
Method in brief: (§9)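 ATRA-differentiated neuron-like SH-SY5Y co-treated with 5 mM MPP+ and compound for 24 h, lysed in RIPA buffer, SDS-PAGE, transfer to nitrocellulose, immunoblot for p-Akt (Ser473) and ERK1/2; HSP90 and β-actin loading controls; ECL chemiluminescence imaged by CCD camera.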

[20] = target: Mitogen-activated protein kinase; ERK1/ERK2 (Homo sapiens) (UniProt P27361+P28482); test: Inhibition of MPP+ induced ERK1/2 phosphorylation in human SH-SY5Y cells at 1 to 10 uM incubated for 24 hrs by Western blotting analysis; type: cell-based; details: dose 1-10 µM; method in brief: as §9
Sequence of Mitogen-activated protein kinase; ERK1/ERK2 (Homo sapiens) (P27361 whole entry, looked up): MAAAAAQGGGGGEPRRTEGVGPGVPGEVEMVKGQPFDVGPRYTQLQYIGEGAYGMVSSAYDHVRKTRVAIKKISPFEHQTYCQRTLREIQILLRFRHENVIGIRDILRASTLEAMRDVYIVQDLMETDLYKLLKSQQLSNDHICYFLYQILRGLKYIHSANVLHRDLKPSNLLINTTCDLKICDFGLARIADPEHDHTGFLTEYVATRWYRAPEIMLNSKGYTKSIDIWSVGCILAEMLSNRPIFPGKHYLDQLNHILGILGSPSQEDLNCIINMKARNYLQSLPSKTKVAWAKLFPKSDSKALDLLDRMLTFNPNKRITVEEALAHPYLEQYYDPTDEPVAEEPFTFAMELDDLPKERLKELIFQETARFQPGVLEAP
Sequence of Mitogen-activated protein kinase; ERK1/ERK2 (Homo sapiens) (P28482 whole entry, looked up): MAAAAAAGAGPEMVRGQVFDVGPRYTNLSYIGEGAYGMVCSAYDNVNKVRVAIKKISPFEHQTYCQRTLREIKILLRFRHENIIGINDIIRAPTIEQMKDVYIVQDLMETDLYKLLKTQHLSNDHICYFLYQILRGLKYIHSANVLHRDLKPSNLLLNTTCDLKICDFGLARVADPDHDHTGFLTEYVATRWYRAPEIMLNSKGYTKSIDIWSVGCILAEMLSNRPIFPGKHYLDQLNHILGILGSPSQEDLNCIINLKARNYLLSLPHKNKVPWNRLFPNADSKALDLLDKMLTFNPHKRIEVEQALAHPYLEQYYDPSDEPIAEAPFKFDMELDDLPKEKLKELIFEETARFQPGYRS

Acetylcholinesterase = Acetylcholinesterase (Electrophorus electricus, UniProt O42275); test: Inhibition of electric eel AChE using acetylthiocholine as substrate by Ellman's method
Sequence of Acetylcholinesterase (O42275 whole entry): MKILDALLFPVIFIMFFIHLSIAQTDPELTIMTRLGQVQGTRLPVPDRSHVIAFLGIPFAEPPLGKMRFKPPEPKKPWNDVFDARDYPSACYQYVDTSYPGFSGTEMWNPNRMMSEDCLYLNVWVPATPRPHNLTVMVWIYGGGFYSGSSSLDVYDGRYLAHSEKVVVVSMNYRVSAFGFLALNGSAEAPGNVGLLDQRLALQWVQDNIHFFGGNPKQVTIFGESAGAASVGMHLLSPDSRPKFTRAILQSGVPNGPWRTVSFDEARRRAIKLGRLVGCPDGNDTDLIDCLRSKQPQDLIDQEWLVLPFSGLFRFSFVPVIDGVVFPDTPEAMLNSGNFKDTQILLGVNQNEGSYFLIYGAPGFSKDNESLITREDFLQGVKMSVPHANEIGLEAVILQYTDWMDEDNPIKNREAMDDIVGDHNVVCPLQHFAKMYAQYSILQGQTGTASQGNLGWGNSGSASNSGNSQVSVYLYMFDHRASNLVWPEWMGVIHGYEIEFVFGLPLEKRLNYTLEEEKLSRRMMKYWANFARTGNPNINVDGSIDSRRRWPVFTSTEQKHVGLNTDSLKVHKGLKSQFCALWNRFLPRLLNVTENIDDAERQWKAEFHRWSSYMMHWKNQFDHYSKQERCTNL

Cholinesterase = Cholinesterase (Equus caballus, UniProt P81908); test: Inhibition of equine serum BChE using butyrylthiocholine as substrate by Ellman's method
Sequence of Cholinesterase (P81908 whole entry): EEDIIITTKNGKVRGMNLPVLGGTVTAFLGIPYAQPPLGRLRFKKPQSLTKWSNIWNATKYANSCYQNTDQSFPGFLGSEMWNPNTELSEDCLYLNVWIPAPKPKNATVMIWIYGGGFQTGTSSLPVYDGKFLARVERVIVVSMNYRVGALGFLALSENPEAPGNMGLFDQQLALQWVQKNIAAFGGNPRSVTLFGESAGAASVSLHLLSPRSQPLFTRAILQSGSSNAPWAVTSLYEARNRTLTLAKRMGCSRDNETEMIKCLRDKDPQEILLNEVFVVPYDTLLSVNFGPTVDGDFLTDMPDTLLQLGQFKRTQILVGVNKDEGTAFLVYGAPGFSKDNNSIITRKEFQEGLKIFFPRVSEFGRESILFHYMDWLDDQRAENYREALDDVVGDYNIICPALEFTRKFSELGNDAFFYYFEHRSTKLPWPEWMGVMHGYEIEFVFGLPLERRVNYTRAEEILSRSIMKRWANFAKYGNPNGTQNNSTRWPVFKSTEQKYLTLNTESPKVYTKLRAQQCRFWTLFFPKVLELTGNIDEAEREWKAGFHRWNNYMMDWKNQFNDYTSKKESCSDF
Method in brief: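 Equine serum BChE (0.2 U/mL final) with 40 μM butyrylthiocholine and 100 μM DTNB, modified Ellman spectrophotometry; compounds from DMSO diluted in water, five inhibitor concentrations; IC50 from regression of v0/vi versus inhibitor concentration; triplicate.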

[21] = Selectivity index, ratio of IC50 for electric eel AChE to IC50 for equine serum BChE
Method in brief: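 Ratio of IC50 values from modified Ellman spectrophotometric assays with electric eel AChE and equine serum BChE. Each used enzyme at 0.2 U/mL final, acetylthiocholine or butyrylthiocholine at 40 μM, and DTNB at 100 μM. Inhibitors were dissolved in DMSO, diluted in water, and tested at five concentrations in triplicate. IC50 came from regression of v0/vi against inhibitor concentration.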

SH-SY5Y [22] = test: Neuroprotective activity against MPP+ induced cell death in human SH-SY5Y cells at 1 to 10 uM in presence of AM630; type: functional, cell-based; details: dose 1-10 µM
Method in brief: (§10)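 Neuron-like SH-SY5Y co-treated for 24 h with 5 mM MPP+, compound and CB2 inverse agonist AM630 or antagonist SR144528 at 0.1, 1 or 10 μM; CB2 ligands also tested alone and with MPP+; cell death read-out; triplicates on three independent days.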

SH-SY5Y [23] = test: Neuroprotective activity against MPP+ induced cell death in human SH-SY5Y cells at 1 to 10 uM in presence of SR144528; type: functional, cell-based; details: dose 1-10 µM; method in brief: as §10
[24] = target: Cannabinoid receptor 2 (Homo sapiens) (UniProt P34972); test: Activation of CB2 (unknown origin) expressed in CHO cells at 1 to 10 uM; type: cell-based; details: dose 1-10 µM
Sequence of Cannabinoid receptor 2 (Homo sapiens) (P34972 whole entry): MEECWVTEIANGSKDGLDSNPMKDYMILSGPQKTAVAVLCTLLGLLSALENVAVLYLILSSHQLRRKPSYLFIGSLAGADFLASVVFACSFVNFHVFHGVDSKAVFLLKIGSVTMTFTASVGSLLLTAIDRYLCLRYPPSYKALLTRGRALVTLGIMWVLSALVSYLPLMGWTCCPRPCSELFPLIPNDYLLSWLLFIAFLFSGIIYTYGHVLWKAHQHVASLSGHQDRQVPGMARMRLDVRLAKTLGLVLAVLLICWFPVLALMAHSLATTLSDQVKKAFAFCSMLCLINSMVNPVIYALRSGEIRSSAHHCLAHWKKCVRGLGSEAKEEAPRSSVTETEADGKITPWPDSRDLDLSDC
Method in brief: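 cAMP quantified in CB2-transfected CHO cells after treatment; compound tested at 1 and 10 μM to detect direct receptor activation (commercial LeadHunter service).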

SH-SY5Y [25] = test: Inhibition of MPP+ induced mitochondrial superoxide radical production in human SH-SY5Y cells at 1 uM incubated for 24 hrs by MitoSOX staining based microplate reader assay (reference value: 100%); type: functional; method in brief: as §1
SH-SY5Y [26] = test: Inhibition of MPP+ induced superoxide radical production in human SH-SY5Y cells at 1 uM incubated for 24 hrs by microplate reader assay (reference value: 100%); type: functional; method in brief: as §7
SH-SY5Y [27] = test: Inhibition of MPP+ induced mitochondrial depolarization in human SH-SY5Y cells at 1 uM incubated for 2 hrs by JC10 staining based confocal laser scanning microscopy; type: functional; method in brief: as §8

SMILES	Activity (SH-SY5Y [2]) [%]	Activity (SH-SY5Y [3]) [%]	Activity (SH-SY5Y [4]) [%]	Activity (SH-SY5Y [5]) [%]	Activity (SH-SY5Y [6]) [%]	Activity (SH-SY5Y [7]) [%]	Activity (SH-SY5Y [8]) [%]	Activity (SH-SY5Y [10])	Activity (SH-SY5Y [12]) [%]	Activity (SH-SY5Y [13]) [%]	IC50 (Acetylcholinesterase) [µM]	IC50 (Cholinesterase) [µM]	Ratio IC50 [21]	also measured
CC1(C)Nc2ccccc2-c2nc3ccccn3c21	14.6	98.7	83.1	57.8	96.7	39.7	26.2	Active	58.8	64.2	47.9	28.5	1.68	inhibition at 10 µM (SH-SY5Y [1]): 41.3%; Activity (SH-SY5Y [9]): 50.2%; Activity (SH-SY5Y [11]): 37.9%; Activity (SH-SY5Y [14]): 48.8%; Activity (SH-SY5Y [15]): Active; inhibition at 10 µM (SH-SY5Y [16]): 44.4%; inhibition (SH-SY5Y [17]): Active; inhibition at 10 µM (SH-SY5Y [18]): 66.8%; inhibition (SH-SY5Y [19]): Active; inhibition [20]: Active; Activity (SH-SY5Y [22]): inactive; Activity (SH-SY5Y [23]): inactive; Activity [24]: inactive
c1ccc2c(c1)NC1(CCCCC1)c1c-2nc2ccccn12	12.2	78.5	64	65.8	57	37.3	52.7	65.1%	58.7	59.1	34	19.8	1.72	inhibition at 1 µM (SH-SY5Y [25]): 61.7%; inhibition at 1 µM (SH-SY5Y [26]): 59.9%; inhibition at 1 µM (SH-SY5Y [27]): 70.6%
